ChEMBL document CHEMBL4043282, “Discovery of the First Potent, Selective, and Orally Bioavailable Signal Peptide Peptidase-Like 2a (SPPL2a) Inhibitor Displaying Pronounced Immunomodulatory Effects In Vivo” (J Med Chem, 2018)
Activity calls are given as the source filed them. The calls are words filed in the database; no cut-off is given here.

Legend:
Mus musculus [1] = test: Immunomodulatory activity in mouse assessed as reduction in transition T1 B cells in splenocyte at 3 to 30 mg/kg administered via oral gavage bid at 8 and 16 hrs dosing interval between first and second dose respectively for 11 days measured 16 hrs post last dose on day 12 by flow cytometry; assay type: functional, organism-based
Method in brief: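 Mice gavaged with compound in 0.5% MC:0.5% Tween or PEG:D5W 3:1. Spleens dissociated in GentleMACS, filtered at 40 μm, ACK red-cell lysis, counted; 1 × 10^6 splenocytes stained 30 min on ice in HBSS/2% FBS/5 mM EDTA with antimouse panels for B-cell subsets (B220, CD21, CD23, IgM, IgD) or dendritic cells (PDCA1, CD11c, MHCII, lineage markers); analyzed on Fortessa flow cytometer.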

[2] = Octanol-buffer partition coefficient, log P of the compound by LC/MS/MS based shake flask method; assay type: physicochemical
Rattus norvegicus = test: Dose normalized AUC in Wistar rat at 10 mg/kg, po bid by LC/MS/MS analysis; assay type: ADME, organism-based; details: in vivo
[3] = target: T1, Signal peptide peptidase-like 2A (Mus musculus, UniProt Q9JJF9); test: Inhibition of mouse SPPL2a in A20 cells assessed as CD74/p8 accumulation by flow cytometry; assay type: cell-based
T1 sequence (Q9JJF9 whole entry): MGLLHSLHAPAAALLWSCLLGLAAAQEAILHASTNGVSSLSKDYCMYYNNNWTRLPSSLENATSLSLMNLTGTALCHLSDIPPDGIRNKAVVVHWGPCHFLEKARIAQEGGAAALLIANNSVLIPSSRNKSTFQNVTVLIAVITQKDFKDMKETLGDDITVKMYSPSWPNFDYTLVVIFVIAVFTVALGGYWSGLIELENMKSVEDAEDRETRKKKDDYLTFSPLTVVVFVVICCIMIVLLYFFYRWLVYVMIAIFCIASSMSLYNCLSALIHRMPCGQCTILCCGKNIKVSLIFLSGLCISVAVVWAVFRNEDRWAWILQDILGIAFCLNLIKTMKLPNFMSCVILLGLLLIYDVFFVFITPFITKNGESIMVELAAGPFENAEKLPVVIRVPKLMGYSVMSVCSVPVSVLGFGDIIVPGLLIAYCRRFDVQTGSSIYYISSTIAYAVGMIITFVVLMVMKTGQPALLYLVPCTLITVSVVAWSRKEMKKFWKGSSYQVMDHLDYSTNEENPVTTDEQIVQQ

Mus musculus [4] = test: Dose normalized AUC in po dosed Balb/c mouse by LC/MS/MS analysis; assay type: ADME, organism-based; details: in vivo
[5] = Oral bioavailability in Balb/c mouse by LC/MS/MS analysis; assay type: ADME, organism-based; details: in vivo
[6] = Clearance in Balb/c mouse at 5 mg/kg, iv by LC/MS/MS analysis; assay type: ADME, organism-based; details: in vivo
[7] = Inhibition of human gamma-secretase expressed in HEK293 cells using Notch1-VP16-Gal4 as substrate after 24 hrs by Bright-Glo luciferase reporter gene assay; assay type: cell-based; details: HEK293, 24 h
Method in brief: (§1)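 HEK293 cells transiently transfected with human SPPL2a, VP16-TNFα(aa1-76)-NTF substrate and Gal4-luciferase reporter (SPPL2a), or human Notch1-VP16-Gal4 plus Gal4-luciferase reporter relying on endogenous γ-secretase.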

[8] = target: T2, Signal peptide peptidase-like 2A (Homo sapiens, UniProt Q8TCT8); test: Inhibition of human SPPL2a expressed in HEK293 cells using GAL4-VP16 fusedTNFalpha (1 to 76)-NTF as substrate after 24 hrs by Bright-Glo luciferase reporter gene assay; assay type: cell-based; method in brief: as §1
T2 sequence (Q8TCT8 whole entry): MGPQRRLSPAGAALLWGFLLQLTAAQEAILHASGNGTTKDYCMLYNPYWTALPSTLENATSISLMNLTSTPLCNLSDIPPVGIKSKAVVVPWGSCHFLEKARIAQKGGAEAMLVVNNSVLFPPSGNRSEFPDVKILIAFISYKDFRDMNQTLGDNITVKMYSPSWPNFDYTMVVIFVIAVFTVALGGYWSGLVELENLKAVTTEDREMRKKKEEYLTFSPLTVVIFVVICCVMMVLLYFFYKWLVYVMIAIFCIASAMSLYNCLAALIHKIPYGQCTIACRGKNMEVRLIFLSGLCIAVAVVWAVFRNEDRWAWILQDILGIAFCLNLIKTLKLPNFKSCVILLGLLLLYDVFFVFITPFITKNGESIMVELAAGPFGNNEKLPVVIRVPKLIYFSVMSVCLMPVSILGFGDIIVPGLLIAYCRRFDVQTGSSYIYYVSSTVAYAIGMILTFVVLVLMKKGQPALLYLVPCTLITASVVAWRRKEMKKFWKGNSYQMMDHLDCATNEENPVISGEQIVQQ

[9] = Inhibition of human SPP expressed in human U2OS cells using EGFP-labeled EnvSigSeq-SEAP as substrate after 24 hrs by Hoechst staining based high content imaging assay; assay type: cell-based
Method in brief: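 Stable U-2 OS lines expressing human SPPL2a, SPPL2b or SPP constitutively (mouse SPPL2a line analogous, mouse TNFα(aa1-77)-NTF-EGFP-NLS) with doxycycline-inducible EGFP substrate. 3000 cells/well, 3−4 h, then 11-point inhibitor 100 μM to 1 nM, 0.9% DMSO, 5 μg/mL doxycycline, 24 h 37 °C. PFA fixed, Hoechst nuclei; nuclear minus cytoplasmic EGFP intensity; inhibition vs 0.5 μM reference and DMSO; IC50 by nonlinear regression.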

[10] = Total concentration in Lewis rat blood at 30 mg/kg, po bid after 24 hrs by LC/MS/MS analysis; assay type: ADME, organism-based; details: read-out: Drug uptake
[11] = Drug uptake in Lewis rat spleen at 30 mg/kg, po bid after 24 hrs by LC/MS/MS analysis; assay type: ADME, organism-based; details: read-out: Drug uptake
Plasma = test: Cmin in mouse plasma at 30 mg/kg, po bid administered at 8 and 16 hrs dosing interval between first and second dose respectively for 11 days measured predose on day 12 by LC/MS/MS analysis; assay type: ADME, organism-based; details: in vivo, read-out: Cmin
Method in brief: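 Mice gavaged bid in 0.5% MC:0.5% Tween or PEG:D5W 3:1; trough sample taken before the morning dose; 50 μL retro-orbital blood into LiHep tubes, kept on ice, plasma separated at 2823g for 5 min, stored at −20 °C until analysis.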

[12] = Clearance in Sprague-Dawley rat at 1 mg/kg, iv by LC/MS/MS analysis; assay type: ADME, organism-based; details: in vivo
Method in brief: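 Female Sprague−Dawley rats with femoral artery and vein catheters implanted 96−120 h beforehand; cassette dosing iv 1 mg/kg per compound in NMP/PEG200 (30:70); arterial blood into EDTA tubes at several times, frozen; LC-MS/MS vs standard curve with QCs within 70−130%; noncompartmental analysis.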

[13] = Total plasma concentration in mouse at 10 mg/kg, po administered as single dose after 4 hrs by LC/MS/MS analysis; assay type: ADME, organism-based
[14] = Stability in human liver microsomes at […] preincubated for 3 mins followed by NADPH addition measured after 1 hr in presence of GSH and [13C2-15N-glycine]-GSH by HPLC/MS method; assay type: ADME, microsome; details: read-out: Stability
[15] = Stability in mouse liver microsomes at […] preincubated for 3 mins followed by NADPH addition measured after 1 hr in presence of GSH and [13C2-15N-glycine]-GSH by HPLC/MS method; assay type: ADME, microsome; details: read-out: Stability

logP [2] | AUC/dose (Rattus norvegicus) [nM·h] | IC50 [3] [µM] | AUC/dose (Mus musculus [4]) [nM·h] | bioavailability [5] [%] | clearance [6] [L/h/kg] | IC50 [7] [µM] | IC50 [8] [µM] | IC50 [9] [µM] | concentration at 24 h [10] [µM] | concentration at 24 h [11] [µM] | concentration (Plasma) [µM] | clearance [12] [L/h/kg] | concentration at 4 h [13] [µM] | remaining at 1 h [14] [%] | remaining at 1 h [15] [%] | Compound | Activity (Mus musculus [1])
2.3 | 8787 | 0.137 | 6071 | 94 | 0.3 | 6.1 | 0.077 | 3.73 | 3.56 | 4.45 | 1.1 |  |  |  |  | Cc1ncc(F)cc1NC(=O)C[C@H](C(=O)N[C@@H]1C(=O)N2CC3(CC3)CN2C(=O)c2ccccc21)C1CC1 | Active
 |  | 0.37 | 908 | 100 | 2.76 | 1.86 | 0.035 |  |  |  |  | 2.7 | 0.057 | 70.8 | 92 | Cc1ccccc1NC(=O)C[C@@H](C)C(=O)N[C@@H]1C(=O)N2CCCN2Cc2ccccc21 | 
